Test results reported in ChEMBL document CHEMBL2016433 (Bioorg Med Chem, 2012).
The source made the active and inactive calls.

Experiments:
U-937 [1] = assay: Cytotoxicity against human U937 cells assessed as induction of cell death at 1 to 100 microM after 24 hrs by trypan blue exclusion method; type: functional, cell-based
U-937 [2] = assay: Induction of apoptosis in human U937 cells after 24 hrs by acridine orange staining based microscopy; type: functional, cell-based
Method in brief: (§1)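 U937 cells were treated for 24 h at 37 °C with 1–100 µM compound or vehicle, then stained with acridine orange. Over 600 cells were scored by fluorescence microscopy; apoptosis was defined as uniformly stained nuclei with chromatin condensation or nuclear fragmentation. Mean and SD of at least three determinations.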

U-937 [3] = assay: Induction of cell death in human U937 cells assessed at 1 to 100 microM after 24 hrs by trypan blue exclusion method relative to untreated control; type: functional
Method in brief: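 U937 cells (5×10^4 per well) exposed for 24 h at 37 °C, 5% CO₂ to 1 in 10 serial dilutions from 1 to 100 µM in RPMI-1640 with 5% FBS. Compounds came from 20 mM stocks in DMSO or medium. Controls got vehicle at equal amounts. Membrane-permeable cells were counted by trypan blue exclusion in a haemocytometer and expressed as percent. Mean and standard deviation from at least three determinations.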

U-937 [4] = assay: Cytostatic against human U937 cells assessed as reduction in absolute number of total cells after 24 hrs by haemocytometry; type: functional, cell-based
Method in brief: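 U937 cells, 5×10^4 per well in RPMI-1640 with 5% FBS, 2 mM L-glutamine and penicillin-streptomycin, were exposed to 1 in 10 serial dilutions from 100 µM to 1 µM (stocks 20 mM in DMSO or medium), or to vehicle, for 24 h at 37 °C in CO₂. Total cells were counted by haemocytometer; mean and SD of at least three determinations.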

PBMC [5] = assay: Induction of apoptosis in human PBMC cells assessed as hypodiploid nuclei after 24 hrs by propidium iodide based flow cytometry analysis; type: cell-based
PBMC [6] = assay: Induction of apoptosis in human PBMC cells assessed as hypodiploid nuclei at 1 uM after 48 hrs by propidium iodide based flow cytometry analysis (reference value: 4.7 %); type: cell-based
PBMC [7] = assay: Induction of apoptosis in human PBMC cells assessed as hypodiploid nuclei at 10 uM after 48 hrs by propidium iodide based flow cytometry analysis (reference value: 4.7 %); type: cell-based
PBMC [8] = assay: Induction of apoptosis in human PBMC cells assessed as hypodiploid nuclei at 50 uM after 48 hrs by propidium iodide based flow cytometry analysis (reference value: 4.7 %); type: cell-based
PBMC [9] = assay: Induction of apoptosis in human PBMC cells assessed as hypodiploid nuclei at 100 uM after 48 hrs by propidium iodide based flow cytometry analysis (reference value: 4.7 %); type: cell-based
U-937 [10] = assay: Induction of apoptosis in human U937 cells assessed as hypodiploid nuclei after 24 hrs by propidium iodide based flow cytometry analysis; type: functional, cell-based
U-937 [11] = assay: Induction of apoptosis in human U937 cells assessed as hypodiploid nuclei at 1 uM after 24 hrs by propidium iodide based flow cytometry analysis (reference value: 3.2%); type: functional
U-937 [12] = assay: Induction of apoptosis in human U937 cells assessed as hypodiploid nuclei at 10 uM after 24 hrs by propidium iodide based flow cytometry analysis (reference value: 3.2%); type: functional
U-937 [13] = assay: Induction of apoptosis in human U937 cells assessed as hypodiploid nuclei at 50 uM after 24 hrs by propidium iodide based flow cytometry analysis (reference value: 3.2%); type: functional
U-937 [14] = assay: Induction of apoptosis in human U937 cells assessed as hypodiploid nuclei at 100 uM after 24 hrs by propidium iodide based flow cytometry analysis (reference value: 3.2%); type: functional
MOLT-3 [15] = assay: Cytotoxicity against human MOLT3 cells assessed as cell viability after 24 hrs; type: functional, cell-based; settings: MOLT-3, 24 h
MOLT-3 [16] = assay: Cytotoxicity against human MOLT3 cells after 24 hrs by trypan blue exclusion assay; type: functional
MOLT-3 [17] = assay: Induction of apoptosis in human MOLT3 cells after 24 hrs by acridine orange staining based fluorescence microscopy; type: functional
Method in brief: (§2)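 HeLa, MOLT-3 and THP-1 cells were treated with increasing concentrations for 24 h, then stained with acridine orange and more than 600 cells scored by fluorescence microscopy for condensed or fragmented nuclei. AC30 is the concentration giving 30% apoptotic cells, from a best-fit curve versus log concentration.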

THP-1 [18] = assay: Cytotoxicity against human THP1 cells assessed as cell viability after 24 hrs; type: functional, cell-based; settings: THP-1, 24 h
THP-1 [19] = assay: Cytotoxicity against human THP1 cells after 24 hrs by trypan blue exclusion assay; type: functional
THP-1 [20] = assay: Induction of apoptosis in human THP1 cells after 24 hrs by acridine orange staining based fluorescence microscopy; type: functional; method in brief: as §2
HT-29 [21] = assay: Cytotoxicity against human HT-29 cells assessed as cell viability after 48 hrs; type: functional, cell-based; settings: HT-29, 48 h
Method in brief: (§3)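 HT-29, HepG2 and MCF7 cells were treated in wells with increasing concentrations for 48 h at 37 °C, 5% CO₂. Total cell count was taken by haemocytometer. IC50 is the concentration inhibiting total count by 50%, from a best-fit curve of the value versus log concentration.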

HT-29 [22] = assay: Cytotoxicity against human HT-29 cells after 48 hrs by trypan blue exclusion assay; type: functional
Method in brief: (§4)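 Adherent HT-29, HepG2 and MCF7 cells were seeded in 96 wells with increasing concentrations and incubated 48 h at 37 °C, 5% CO₂. Trypan blue exclusion was done directly in the culture wells. CC30 is the concentration giving 30% cytotoxicity, from a best-fit curve versus log concentration.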

HT-29 [23] = assay: Cytotoxicity against human HT-29 cells assessed as compound concentration causing 30% reduction in formazan product formation after 48 hrs by MTS assay; type: functional; settings: HT-29, 48 h
Method in brief: (§5)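 HT-29, HepG2 and MCF7 cells were exposed to increasing concentrations for 48 h. MTS reagent was then added directly to the wells, incubated a further 4 h, and absorbance read at 490 nm. MAIC30 is the concentration reducing formazan formation by 30%, from a best-fit curve versus log concentration.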

HepG2 [24] = assay: Cytotoxicity against human HepG2 cells assessed as cell viability after 48 hrs; type: functional, cell-based; settings: HepG2, 48 h; method in brief: as §3
HepG2 [25] = assay: Cytotoxicity against human HepG2 cells after 48 hrs by trypan blue exclusion assay; type: functional; method in brief: as §4
HepG2 [26] = assay: Cytotoxicity against human HepG2 cells assessed as compound concentration causing 30% reduction in formazan product formation after 48 hrs by MTS assay; type: functional; settings: HepG2, 48 h; method in brief: as §5
MCF7 [27] = assay: Cytotoxicity against human MCF7 cells assessed as cell viability after 48 hrs; type: functional, cell-based; settings: MCF7, 48 h; method in brief: as §3
MCF7 [28] = assay: Cytotoxicity against human MCF7 cells after 48 hrs by trypan blue exclusion assay; type: functional; method in brief: as §4
MCF7 [29] = assay: Cytotoxicity against human MCF7 cells assessed as compound concentration causing 30% reduction in formazan product formation after 48 hrs by MTS assay; type: functional; settings: MCF7, 48 h; method in brief: as §5
U-937 [30] = assay: Induction of apoptosis in human U937 cells at 100 uM after 24 hrs by acridine orange staining based microscopy; type: functional, cell-based; method in brief: as §1

In the case of CC(=O)OC[C@H]1O[C@@H](SSc2cccc(SS[C@@H]3O[C@H](COC(C)=O)[C@@H](OC(C)=O)[C@H](OC(C)=O)[C@H]3OC(C)=O)c2)[C@H](OC(C)=O)[C@@H](OC(C)=O)[C@@H]1OC(C)=O, the Activity (U-937 [1]) is reported as “Active”.
Cc1c(CSS[C@@H]2O[C@H](CO)[C@@H](O)[C@H](O)[C@H]2O)c(C)c(CSS[C@@H]2O[C@H](CO)[C@@H](O)[C@H](O)[C@H]2O)c(C)c1CSS[C@@H]1O[C@H](CO)[C@@H](O)[C@H](O)[C@H]1O was tested, and the Activity (U-937 [2]) was “inactive”, the Activity (U-937 [1]) was “Active” and the Activity (U-937 [3]) was 25%.
For CC(=O)OC[C@H]1O[C@@H](SSCc2cccc(CSS[C@@H]3O[C@H](COC(C)=O)[C@@H](OC(C)=O)[C@H](OC(C)=O)[C@H]3OC(C)=O)c2)[C@H](OC(C)=O)[C@@H](OC(C)=O)[C@@H]1OC(C)=O, the Activity (U-937 [4]) was “Active”, the Activity (U-937 [2]) was “Active” and the Activity (U-937 [1]) was “Active”.
With CC(=O)OC[C@H]1O[C@@H](SSCc2ccc(CSS[C@@H]3O[C@H](COC(C)=O)[C@@H](OC(C)=O)[C@H](OC(C)=O)[C@H]3OC(C)=O)cc2)[C@H](OC(C)=O)[C@@H](OC(C)=O)[C@@H]1OC(C)=O the Activity (U-937 [1]) was “Active”.
In the case of CC(=O)OC[C@H]1O[C@@H](SSCc2cc(CSS[C@@H]3O[C@H](COC(C)=O)[C@@H](OC(C)=O)[C@H](OC(C)=O)[C@H]3OC(C)=O)cc(CSS[C@@H]3O[C@H](COC(C)=O)[C@@H](OC(C)=O)[C@H](OC(C)=O)[C@H]3OC(C)=O)c2)[C@H](OC(C)=O)[C@@H](OC(C)=O)[C@@H]1OC(C)=O, the Activity (U-937 [4]) is reported as “Dose-dependent effect”, the Activity (U-937 [2]) is reported as “inactive” and the Activity (U-937 [1]) is reported as “inactive”. For the same compound, the Activity (U-937 [3]) was 25%.
For CC(=O)OC[C@H]1O[C@@H](SSCc2cccc(CSS[C@@H]3O[C@H](COC(C)=O)[C@H](OC(C)=O)[C@H](OC(C)=O)[C@H]3OC(C)=O)c2)[C@H](OC(C)=O)[C@@H](OC(C)=O)[C@H]1OC(C)=O, the Activity (U-937 [4]) was “Active”, the Activity (U-937 [2]) was “Active” and the Activity (PBMC [5]) was “Non-toxic”. It also gave an Activity (PBMC [6]) of 4.9%, an Activity (PBMC [7]) of 7.4% and an Activity (PBMC [8]) of 30.9%. The Activity (PBMC [9]) was 31.2%, the Activity (U-937 [10]) was “Dose-dependent effect” and the Activity (U-937 [11]) was 3.1%. The Activity (U-937 [12]) was 4.2%, the Activity (U-937 [13]) was 51% and the Activity (U-937 [14]) was 91.2%. The IC50 (MOLT-3 [15]) was over 100 µM, the CC30 (MOLT-3 [16]) was 54 µM and the AC30 (MOLT-3 [17]) was 15 µM. It also gave an IC50 (THP-1 [18]) of over 100 µM, a CC30 (THP-1 [19]) of over 100 µM and an AC30 (THP-1 [20]) of 92 µM. It also gave an IC50 (HT-29 [21]) of 60 µM, a CC30 (HT-29 [22]) of over 100 µM and an IC30 (HT-29 [23]) of 12 µM. The IC50 (HepG2 [24]) was 54 µM, the CC30 (HepG2 [25]) was 77 µM and the IC30 (HepG2 [26]) was 41 µM. For the same compound, the IC50 (MCF7 [27]) was 42 µM, the CC30 (MCF7 [28]) was over 100 µM and the IC30 (MCF7 [29]) was 61 µM. The Activity (U-937 [1]) was “Active” and the Activity (U-937 [30]) was “Active”.
